According to ChEMBL document CHEMBL1154034, “Piperazinyl-glutamate-pyridines as potent orally bioavailable P2Y12 antagonists for inhibition of platelet aggregation” (Bioorg Med Chem Lett, 2009):

Assays:
P2Y purinoceptor 12 = P2Y purinoceptor 12 (Homo sapiens, UniProt Q9H244); experiment: Binding affinity to human recombinant P2Y12 receptor expressed in CHO cells; type: cell-based
[1] = Effective half life in Sprague-Dawley rat at 2 mg/kg, iv and 5 mg/kg, po; type: ADME, organism-based; settings: in vivo
Summary of the method: (§1)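 Male Sprague–Dawley rats, n = 2–4. Dosed by iv infusion at 2 mg/kg and orally at 5 mg/kg.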

[2] = Volume of distribution at steady state in Sprague-Dawley rat at 2 mg/kg, iv and 5 mg/kg, po; type: ADME, organism-based; settings: in vivo, read-out: Vdss; summary of the method: as §1
[3] = Clearance in Sprague-Dawley rat at 2 mg/kg, iv and 5 mg/kg, po; type: ADME, organism-based; settings: in vivo; summary of the method: as §1
in vivo = settings: Sprague-Dawley, rat, po, 5 mg/kg

Sequence of P2Y purinoceptor 12 (Q9H244 whole entry): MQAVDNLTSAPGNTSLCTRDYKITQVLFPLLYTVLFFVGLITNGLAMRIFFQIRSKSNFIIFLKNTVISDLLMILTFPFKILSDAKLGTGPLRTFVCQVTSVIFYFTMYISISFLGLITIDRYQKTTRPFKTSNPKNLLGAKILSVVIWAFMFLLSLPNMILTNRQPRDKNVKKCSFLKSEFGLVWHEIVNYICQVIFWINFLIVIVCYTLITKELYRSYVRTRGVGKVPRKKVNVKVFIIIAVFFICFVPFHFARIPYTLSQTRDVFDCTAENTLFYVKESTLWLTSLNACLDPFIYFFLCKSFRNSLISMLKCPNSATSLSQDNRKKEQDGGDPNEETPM

Row | Compound | Ki (P2Y purinoceptor 12) | also measured
1 | CCCCOC(=O)N1CCN(C(=O)[C@H](CCC(=O)O)NC(=O)c2cc(OCCO)cc(-c3ccccc3)n2)CC1 | 21 nM | 
2 | CCCCOC(=O)N1CCN(C(=O)[C@H](CCC(=O)O)NC(=O)c2cc(OC3CCNCC3)cc(-c3ccccc3)n2)CC1 | 12 nM | 
3 | CCOC(=O)N1CCN(C(=O)[C@H](CCC(=O)O)NC(=O)c2cc(N3CCN(CCN(C)C)CC3)cc(-c3ccccc3)n2)CC1 | 47 nM | 
4 | CCOC(=O)N1CCN(C(=O)[C@H](CCC(=O)O)NC(=O)c2cc(NC)cc(-c3ccccc3)n2)CC1 | 35 nM | 
5 | CCOC(=O)N1CCN(C(=O)[C@H](CCC(=O)O)NC(=O)c2cc(OCCN)cc(-c3ccccc3)n2)CC1 | 328 nM | 
6 | CCOC(=O)N1CCN(C(=O)[C@H](CCC(=O)O)NC(=O)c2cc(OC3CCNCC3)cc(-c3ccccc3)n2)CC1 | 68 nM | 
7 | NCC1CCN(c2cc(C(=O)N[C@@H](CCC(=O)O)C(=O)N3CCN(C(=O)OCCC4CCCC4)CC3)nc(-c3ccccc3)c2)CC1 | 69 nM | 
8 | CCCCCCOC(=O)N1CCN(C(=O)[C@H](CCC(=O)O)NC(=O)c2cc(N3CCC(O)CC3)cc(-c3ccccc3)n2)CC1 | 24 nM | 
9 | CCOC(=O)N1CCN(C(=O)[C@H](CCC(=O)O)NC(=O)c2ccccn2)CC1 | > 5400 nM | 
10 | CCOC(=O)N1CCN(C(=O)[C@H](CCC(=O)O)NC(=O)c2cc(OCCO)cc(-c3ccccc3)n2)CC1 | 157 nM | 
11 | CCOC(=O)N1CCN(C(=O)[C@H](CCC(=O)O)NC(=O)c2cc(OCCCO)cc(-c3ccccc3)n2)CC1 | 68 nM | 
12 | CCOC(=O)N1CCN(C(=O)[C@H](CCC(=O)O)NC(=O)c2cc(NCc3ccccc3)cc(-c3ccccc3)n2)CC1 | 26 nM | 
13 | CC(C)OC(=O)N1CCN(C(=O)[C@H](CCC(=O)O)NC(=O)c2cc(OC3CCNCC3)cc(-c3ccccc3)n2)CC1 | 157 nM | 
14 | CCCCCCCCOC(=O)N1CCN(C(=O)[C@H](CCC(=O)O)NC(=O)c2cccc(-c3ccccc3)n2)CC1 | 14 nM | 
15 | CCCCOc1cc(C(=O)N[C@@H](CCC(=O)O)C(=O)N2CCN(C(=O)OC(C)C)CC2)nc(-c2ccccc2)c1 | 146 nM | 
16 | CCCCCCOC(=O)N1CCN(C(=O)[C@H](CCC(=O)O)NC(=O)c2cc(N(C)CCS(C)(=O)=O)cc(-c3ccccc3)n2)CC1 | 36 nM | 
17 | CCCCCOC(=O)N1CCN(C(=O)[C@H](CCC(=O)O)NC(=O)c2cc(OCCCC)cc(-c3ccccc3)n2)CC1 | 49 nM | 
18 | CCOC(=O)N1CCN(C(=O)[C@H](CCC(=O)O)NC(=O)c2cc(OC(CC)C(=O)N(CC)CC)cc(-c3ccccc3)n2)CC1 (some centres not stated) | 81 nM | 
19 | CCCCCOC(=O)N1CCN(C(=O)[C@H](CCC(=O)O)NC(=O)c2cc(OC3CCNCC3)cc(-c3ccccc3)n2)CC1 | 3.8 nM | half-life [1]: 18 min; Vd [2]: 3.1 L/kg; clearance [3]: 133 mL/min/kg; bioavailability (in vivo): 1%
20 | Cc1cccc(N2CCN(C(=O)[C@H](CCC(=O)O)NC(=O)c3cc(-c4ccccc4)cc(-c4ccccc4)n3)CC2)c1 | 5.7 nM | 
21 | CCOC(=O)N1CCN(C(=O)[C@H](CCC(=O)O)NC(=O)c2cc(OCC3CCNCC3)cc(-c3ccccc3)n2)CC1 | 76 nM | 
22 | CCCCOC(=O)N1CCN(C(=O)[C@H](CCC(=O)O)NC(=O)c2cc(OCCCC)cc(-c3ccccc3)n2)CC1 | 36 nM | 

Row | Compound | Ki (P2Y purinoceptor 12) | also measured
23 | COC(=O)N1CCN(C(=O)[C@H](CCC(=O)O)NC(=O)c2cccc(-c3ccccc3)n2)CC1 | 2440 nM | 
24 | CCCNc1cc(C(=O)N[C@@H](CCC(=O)O)C(=O)N2CCN(C(=O)OCC)CC2)nc(-c2ccccc2)c1 | 64 nM | 
25 | CCOC(=O)N1CCN(C(=O)[C@H](CCC(=O)O)NC(=O)c2cc(NCCOC)cc(-c3ccccc3)n2)CC1 | 99 nM | 
26 | CCOC(=O)N1CCN(C(=O)[C@H](CCC(=O)O)NC(=O)c2cc(N3CCC(N4CCCC4)CC3)cc(-c3ccccc3)n2)CC1 | 34 nM | 
27 | CCCCOC(=O)N1CCN(C(=O)[C@H](CCC(=O)O)NC(=O)c2cccc(-c3ccccc3)n2)CC1 | 29 nM | 
28 | CCCCOC(=O)N1CCN(C(=O)[C@H](CCC(=O)O)NC(=O)c2cc(OCCOC)cc(-c3ccccc3)n2)CC1 | 18 nM | half-life [1]: 24 min; Vd [2]: 1.5 L/kg; clearance [3]: 49 mL/min/kg; bioavailability (in vivo): 77%
29 | CCOC(=O)N1CCN(C(=O)[C@H](CCC(=O)O)NC(=O)c2cc(OCc3ccccc3)cc(-c3ccccc3)n2)CC1 | 28 nM | 
30 | CCOC(=O)N1CCN(C(=O)[C@H](CCC(=O)O)NC(=O)c2cc(N3CCC(O)CC3)cc(-c3ccccc3)n2)CC1 | 42 nM | 
31 | CCOC(=O)N1CCN(C(=O)[C@H](CCC(=O)O)NC(=O)c2cc(N(CC)CC)cc(-c3ccccc3)n2)CC1 | 23 nM | 
32 | COCCOc1cc(C(=O)N[C@@H](CCC(=O)O)C(=O)N2CCN(C(=O)OC(C)C)CC2)nc(-c2ccccc2)c1 | 189 nM | 
33 | CCOC(=O)N1CCN(C(=O)[C@H](CCC(=O)O)NC(=O)c2cc(NCCN(C)C)cc(-c3ccccc3)n2)CC1 | 270 nM | 
34 | CCCCCOC(=O)N1CCN(C(=O)[C@H](CCC(=O)O)NC(=O)c2cccc(-c3ccccc3)n2)CC1 | 11 nM | half-life [1]: 78 min; Vd [2]: 10.3 L/kg; clearance [3]: 89 mL/min/kg; bioavailability (in vivo): 70%
35 | CCCCCOC(=O)N1CCN(C(=O)[C@H](CCC(=O)O)NC(=O)c2cc(OCCO)cc(-c3ccccc3)n2)CC1 | 32 nM | 
36 | CCCCCCCOC(=O)N1CCN(C(=O)[C@H](CCC(=O)O)NC(=O)c2cccc(-c3ccccc3)n2)CC1 | 7 nM | 
37 | CCCCCCOC(=O)N1CCN(C(=O)[C@H](CCC(=O)O)NC(=O)c2cc(N3CCC(COC)CC3)cc(-c3ccccc3)n2)CC1 | 33 nM | 
38 | C=CCOC(=O)N1CCN(C(=O)[C@H](CCC(=O)O)NC(=O)c2cc(OCCOC)cc(-c3ccccc3)n2)CC1 | 95 nM | 
39 | C=CCOC(=O)N1CCN(C(=O)[C@H](CCC(=O)O)NC(=O)c2cc(OC3CCNCC3)cc(-c3ccccc3)n2)CC1 | 93 nM | 
40 | CCOC(=O)N1CCN(C(=O)[C@H](CCC(=O)O)NC(=O)c2cc(OCCCN)cc(-c3ccccc3)n2)CC1 | 214 nM | 
41 | CCCCCOC(=O)N1CCN(C(=O)[C@H](CCC(=O)O)NC(=O)c2cc(N3CCC(O)CC3)cc(-c3ccccc3)n2)CC1 | 11 nM | 
42 | CCOC(=O)N1CCN(C(=O)[C@H](CCC(=O)O)NC(=O)c2cc(N3CCC(COC)CC3)cc(-c3ccccc3)n2)CC1 | 18 nM | 
43 | C=CCOC(=O)N1CCN(C(=O)[C@H](CCC(=O)O)NC(=O)c2cc(OCCCC)cc(-c3ccccc3)n2)CC1 | 99 nM | 
44 | CCCCCOC(=O)N1CCN(C(=O)[C@H](CCC(=O)O)NC(=O)c2cc(N(C)CCS(C)(=O)=O)cc(-c3ccccc3)n2)CC1 | 15 nM | half-life [1]: 12 min; Vd [2]: 1.3 L/kg; clearance [3]: 69 mL/min/kg

Row | Compound | Ki (P2Y purinoceptor 12) | also measured
45 | CCCCCOC(=O)N1CCN(C(=O)[C@H](CCC(=O)O)NC(=O)c2cc(N3CCC(CN)CC3)cc(-c3ccccc3)n2)CC1 | 7 nM | half-life [1]: 24 min; Vd [2]: 2.6 L/kg; clearance [3]: 70 mL/min/kg; bioavailability (in vivo): 0%
46 | CCCCCOC(=O)N1CCN(C(=O)[C@H](CCC(=O)O)NC(=O)c2cc(OCCOC)cc(-c3ccccc3)n2)CC1 | 10 nM | 
47 | CCCCOc1cc(C(=O)N[C@@H](CCC(=O)O)C(=O)N2CCN(C(=O)OCC)CC2)nc(-c2ccccc2)c1 | 39 nM | 
48 | CCOC(=O)N1CCN(C(=O)[C@H](CCC(=O)O)NC(=O)c2cc(N(C)CCS(C)(=O)=O)cc(-c3ccccc3)n2)CC1 | 48 nM | 
49 | CCCCCCOC(=O)N1CCN(C(=O)[C@H](CCC(=O)O)NC(=O)c2cccc(-c3ccccc3)n2)CC1 | 43 nM | half-life [1]: 42 min; Vd [2]: 1.7 L/kg; clearance [3]: 29 mL/min/kg; bioavailability (in vivo): > 95%
50 | CCCOC(=O)N1CCN(C(=O)[C@H](CCC(=O)O)NC(=O)c2cccc(-c3ccccc3)n2)CC1 | 27 nM | 
51 | CCOC(=O)N1CCN(C(=O)[C@H](CCC(=O)O)NC(=O)c2cc(OCCOC)cc(-c3ccccc3)n2)CC1 | 92 nM | 
52 | CCOC(=O)N1CCN(C(=O)[C@H](CCC(=O)O)NC(=O)c2cc(NCC3CCNCC3)cc(-c3ccccc3)n2)CC1 | 190 nM | 
53 | CCOC(=O)N1CCN(C(=O)[C@H](CCC(=O)O)NC(=O)c2cc(OC)cc(-c3ccccc3)n2)CC1 | 96 nM | 
54 | CCOC(=O)N1CCN(C(=O)[C@H](CCC(=O)O)NC(=O)c2cc(NC3CCOCC3)cc(-c3ccccc3)n2)CC1 | 455 nM | 
55 | CC(C)OC(=O)N1CCN(C(=O)[C@H](CCC(=O)O)NC(=O)c2cc(OCCO)cc(-c3ccccc3)n2)CC1 | 145 nM | 
56 | CN(CCS(C)(=O)=O)c1cc(C(=O)N[C@@H](CCC(=O)O)C(=O)N2CCN(C(=O)OCCC3CCCC3)CC2)nc(-c2ccccc2)c1 | 80 nM | 
57 | CCOC(=O)N1CCN(C(=O)[C@H](CCC(=O)O)NC(=O)c2cc(N3CCC(N)CC3)cc(-c3ccccc3)n2)CC1 | 27 nM | 
58 | Cc1cccc(N2CCN(C(=O)[C@H](CCC(=O)O)NC(=O)c3cccc(-c4ccccc4)n3)CC2)c1 | > 5700 nM | 
59 | C=CCOC(=O)N1CCN(C(=O)[C@H](CCC(=O)O)NC(=O)c2cc(OCCO)cc(-c3ccccc3)n2)CC1 | 203 nM | 
60 | CCCCCOC(=O)N1CCN(C(=O)C(CCC(=O)O)NC(=O)c2cc(N3CCC(COC)CC3)cc(-c3ccccc3)n2)CC1 (single isomer, unassigned) | 510 nM | 
61 | CCCCCCOC(=O)N1CCN(C(=O)[C@H](CCC(=O)O)NC(=O)c2cc(N3CCC(CN)CC3)cc(-c3ccccc3)n2)CC1 | 18 nM | 
62 | CCOC(=O)N1CCN(C(=O)[C@H](CCC(=O)O)NC(=O)c2cc(N3CCC(CN)CC3)cc(-c3ccccc3)n2)CC1 | 14 nM | 
63 | O=C(O)CC[C@H](NC(=O)c1cc(N2CCC(O)CC2)cc(-c2ccccc2)n1)C(=O)N1CCN(C(=O)OCCC2CCCC2)CC1 | 40 nM | 
64 | CCOC(=O)N1CCN(C(=O)[C@H](CCC(=O)O)NC(=O)c2cc(NCCO)cc(-c3ccccc3)n2)CC1 | 114 nM | 
